Test results as given in publication PMC11904481 (ESMO Open, 2025).
Values joined by “and” are separate entries in the source; they are usually repeats but may differ in a detail not shown here. Equal entries are not always repeated.

Test system: patients with locally advanced unresectable or metastatic, relapsed and/or refractory nonhematological malignancies
Assay: Phase I safety: adverse events
Format: in vivo, human
In short: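 Adverse events were graded by NCI CTCAE v4.03 across three i.v. schedules of the test compound (0.45-11.3 mg/kg; weekly per 28-day cycle, or days 1, 4, 8 ±11, 15 per 21-day cycle). Special-interest events covered retinal dysfunction symptoms and documented retinal disorders. Clustered signs were grouped as 'infusion reaction'. QTc was calculated with the Fridericia correction.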

[1] = schedule 3 cohort 5, 11.3 mg/kg
[2] = schedule 3 cohort 6, 11.3 mg/kg
[3] = schedules 1/2 cohort 1, 0.45 mg/kg

## O=C1Nc2cc3[nH]nc(-c4ccncc4)c3cc2CN1Cc1ccccc1 [KO-947]
All schedules
  deaths due to treatment-related TEAEs: No deaths
  dose interruptions due to toxicity: 14 patients
  dose reductions due to toxicity: 7 patients
  retinal vein occlusion: no reports
Cycle 1, range, 0-114 days
  median time to resolution of ocular events: 3 days
Schedule 3
  AESI blurred vision: 33%
  grade ≥3 TEAE: infusion-related reaction: 7%
  grade ≥3 TEAE: respiratory tract infection: 7%
  patients discontinued owing to AEs: 15%
  patients with at least one AESI: 82%
  patients with grade ≥3 TEAEs: 67%
  patients with grade ≥3 treatment-related TEAEs: 15%
  treatment-related QTc prolongation: 11%
  treatment-related blurred vision: 33.3% and 33%
  treatment-related dyspepsia: 11%
  treatment-related macular edema: 15%
  treatment-related photopsia: 15%
  treatment-related retinal detachment: 15%
  treatment-related vitreous floaters: 11%
Schedule 3 cohort 1, 3.6 mg/kg
  AESI: Blurred vision: 0 n (%)
  AESI: Detachment of retinal pigment epithelium: 0 n (%)
  AESI: Eye disorders: 2 (67) n (%)
  AESI: Macular edema: 0 n (%)
  AESI: Patients with ≥1 AE: 2 (67) n (%)
  AESI: Photopsia: 0 n (%)
  AESI: Retinal detachment: 0 n (%)
  AESI: Subretinal fluid: 1 (33) n (%)
  AESI: Total number of AEs: 4 n
  AESI: Vitreous floaters: 2 (67) n (%)
  Patients with ≥1 treatment-related TEAE: 2 (67) n (%)
  Total number of treatment-related TEAEs: 11 n
  Treatment-related TEAE: Blurred vision: 0 n (%)
  Treatment-related TEAE: Dermatitis acneiform: 0 n (%)
  Treatment-related TEAE: Diarrhea: 0 n (%)
  Treatment-related TEAE: Dyspepsia: 0 n (%)
  Treatment-related TEAE: Infusion-related reaction: 0 n (%)
  Treatment-related TEAE: Macular edema: 0 n (%)
  Treatment-related TEAE: Photopsia: 0 n (%)
  Treatment-related TEAE: QTc prolongation: 0 n (%)
  Treatment-related TEAE: Retinal detachment: 0 n (%)
  Treatment-related TEAE: Subretinal fluid: 1 (33) n (%)
  Treatment-related TEAE: Vitreous floaters: 2 (67) n (%)
Schedule 3 cohort 2, 4.8 mg/kg
  AESI: Blurred vision: 0 n (%)
  AESI: Detachment of retinal pigment epithelium: 0 n (%)
  AESI: Eye disorders: 2 (67) n (%)
  AESI: Macular edema: 0 n (%)
  AESI: Patients with ≥1 AE: 2 (67) n (%)
  AESI: Photopsia: 0 n (%)
  AESI: Retinal detachment: 1 (33) n (%)
  AESI: Subretinal fluid: 1 (33) n (%)
  AESI: Total number of AEs: 2 n
  AESI: Vitreous floaters: 0 n (%)
  Patients with ≥1 treatment-related TEAE: 3 (100) n (%)
  Total number of treatment-related TEAEs: 9 n
  Treatment-related TEAE: Blurred vision: 0 n (%)
  Treatment-related TEAE: Dermatitis acneiform: 0 n (%)
  Treatment-related TEAE: Diarrhea: 1 (33) n (%)
  Treatment-related TEAE: Dyspepsia: 0 n (%)
  Treatment-related TEAE: Infusion-related reaction: 0 n (%)
  Treatment-related TEAE: Macular edema: 0 n (%)
  Treatment-related TEAE: Photopsia: 0 n (%)
  Treatment-related TEAE: QTc prolongation: 0 n (%)
  Treatment-related TEAE: Retinal detachment: 1 (33) n (%)
  Treatment-related TEAE: Subretinal fluid: 1 (33) n (%)
  Treatment-related TEAE: Vitreous floaters: 0 n (%)
Schedule 3 cohort 3, 6.4 mg/kg
  AESI: Blurred vision: 3 (33) n (%)
  AESI: Detachment of retinal pigment epithelium: 0 n (%)
  AESI: Eye disorders: 7 (78) n (%)
  AESI: Macular edema: 1 (11) n (%)
  AESI: Patients with ≥1 AE: 7 (78) n (%)
  AESI: Photopsia: 1 (11) n (%)
  AESI: Retinal detachment: 1 (11) n (%)
  AESI: Subretinal fluid: 2 (22) n (%)
  AESI: Total number of AEs: 11 n
  AESI: Vitreous floaters: 0 n (%)
  Patients with ≥1 treatment-related TEAE: 8 (89) n (%)
  Total number of treatment-related TEAEs: 19 n
  Treatment-related TEAE: Blurred vision: 3 (33) n (%)
  Treatment-related TEAE: Dermatitis acneiform: 0 n (%)
  Treatment-related TEAE: Diarrhea: 1 (11) n (%)
  Treatment-related TEAE: Dyspepsia: 1 (11) n (%)
  Treatment-related TEAE: Infusion-related reaction: 2 (22) n (%)
  Treatment-related TEAE: Macular edema: 1 (11) n (%)
  Treatment-related TEAE: Photopsia: 1 (11) n (%)
  Treatment-related TEAE: QTc prolongation: 0 n (%)
  Treatment-related TEAE: Retinal detachment: 1 (11) n (%)
  Treatment-related TEAE: Subretinal fluid: 2 (22) n (%)
  Treatment-related TEAE: Vitreous floaters: 0 n (%)
Schedule 3 cohort 4, 7.2 mg/kg
  AESI: Blurred vision: 1 (33) n (%)
  AESI: Detachment of retinal pigment epithelium: 1 (33) n (%)
  AESI: Eye disorders: 3 (100) n (%)
  AESI: Macular edema: 1 (33) n (%)
  AESI: Patients with ≥1 AE: 3 (100) n (%)
  AESI: Photopsia: 1 (33) n (%)
  AESI: Retinal detachment: 1 (33) n (%)
  AESI: Subretinal fluid: 0 n (%)
  AESI: Total number of AEs: 14 n
  AESI: Vitreous floaters: 0 n (%)
  Patients with ≥1 treatment-related TEAE: 3 (100) n (%)
  Total number of treatment-related TEAEs: 38 n
  Treatment-related TEAE: Blurred vision: 1 (33) n (%)
  Treatment-related TEAE: Dermatitis acneiform: 1 (33) n (%)
  Treatment-related TEAE: Diarrhea: 2 (67) n (%)
  Treatment-related TEAE: Dyspepsia: 1 (33) n (%)
  Treatment-related TEAE: Infusion-related reaction: 1 (33) n (%)
  Treatment-related TEAE: Macular edema: 1 (33) n (%)
  Treatment-related TEAE: Photopsia: 1 (33) n (%)
  Treatment-related TEAE: QTc prolongation: 0 n (%)
  Treatment-related TEAE: Retinal detachment: 1 (33) n (%)
  Treatment-related TEAE: Subretinal fluid: 0 n (%)
  Treatment-related TEAE: Vitreous floaters: 0 n (%)
[1]
  AESI: Blurred vision: 4 (67) n (%)
  AESI: Detachment of retinal pigment epithelium: 1 (17) n (%)
  AESI: Eye disorders: 6 (100) n (%)
  AESI: Macular edema: 2 (33) n (%)
  AESI: Patients with ≥1 AE: 6 (100) n (%)
  AESI: Photopsia: 1 (17) n (%)
  AESI: Retinal detachment: 1 (17) n (%)
  AESI: Subretinal fluid: 1 (17) n (%)
  AESI: Total number of AEs: 16 n
  AESI: Vitreous floaters: 1 (17) n (%)
  Patients with ≥1 treatment-related TEAE: 6 (100) n (%)
  Total number of treatment-related TEAEs: 50 n
  Treatment-related TEAE: Blurred vision: 4 (67) n (%)
  Treatment-related TEAE: Dermatitis acneiform: 4 (67) n (%)
  Treatment-related TEAE: Diarrhea: 2 (33) n (%)
  Treatment-related TEAE: Dyspepsia: 1 (17) n (%)
  Treatment-related TEAE: Infusion-related reaction: 2 (33) n (%)
  Treatment-related TEAE: Macular edema: 2 (33) n (%)
  Treatment-related TEAE: Photopsia: 1 (17) n (%)
  Treatment-related TEAE: QTc prolongation: 1 (17) n (%)
  Treatment-related TEAE: Retinal detachment: 1 (17) n (%)
  Treatment-related TEAE: Subretinal fluid: 1 (17) n (%)
  Treatment-related TEAE: Vitreous floaters: 1 (17) n (%)
[2]
  AESI: Blurred vision: 1 (33) n (%)
  AESI: Detachment of retinal pigment epithelium: 1 (33) n (%)
  AESI: Eye disorders: 2 (67) n (%)
  AESI: Macular edema: 0 n (%)
  AESI: Patients with ≥1 AE: 2 (67) n (%)
  AESI: Photopsia: 1 (33) n (%)
  AESI: Retinal detachment: 0 n (%)
  AESI: Subretinal fluid: 1 (33) n (%)
  AESI: Total number of AEs: 3 n
  AESI: Vitreous floaters: 0 n (%)
  Patients with ≥1 treatment-related TEAE: 3 (100) n (%)
  Total number of treatment-related TEAEs: 9 n
  Treatment-related TEAE: Blurred vision: 1 (33) n (%)
  Treatment-related TEAE: Dermatitis acneiform: 1 (33) n (%)
  Treatment-related TEAE: Diarrhea: 0 n (%)
  Treatment-related TEAE: Dyspepsia: 0 n (%)
  Treatment-related TEAE: Infusion-related reaction: 1 (33) n (%)
  Treatment-related TEAE: Macular edema: 0 n (%)
  Treatment-related TEAE: Photopsia: 1 (33) n (%)
  Treatment-related TEAE: QTc prolongation: 2 (67) n (%)
  Treatment-related TEAE: Retinal detachment: 0 n (%)
  Treatment-related TEAE: Subretinal fluid: 1 (33) n (%)
  Treatment-related TEAE: Vitreous floaters: 0 n (%)
Schedule 3 total N = 27
  AESI: Blurred vision: 9 (33) n (%)
  AESI: Eye disorders: 22 (82) n (%)
  AESI: Macular edema: 4 (15) n (%)
  AESI: Patients with ≥1 AE: 22 (82) n (%)
  AESI: Photopsia: 4 (15) n (%)
  AESI: Retinal detachment: 4 (15) n (%)
  AESI: Subretinal fluid: 6 (22) n (%)
  AESI: Total number of AEs: 50 n
  AESI: Vitreous floaters: 3 (11) n (%)
  Patients with ≥1 treatment-related TEAE: 25 (93) n (%)
  Total number of treatment-related TEAEs: 136 n
  Treatment-related TEAE: Blurred vision: 9 (33) n (%)
  Treatment-related TEAE: Dermatitis acneiform: 6 (22) n (%)
  Treatment-related TEAE: Diarrhea: 6 (22) n (%)
  Treatment-related TEAE: Dyspepsia: 3 (11) n (%)
  Treatment-related TEAE: Infusion-related reaction: 6 (22) n (%)
  Treatment-related TEAE: Macular edema: 4 (15) n (%)
  Treatment-related TEAE: Photopsia: 4 (15) n (%)
  Treatment-related TEAE: QTc prolongation: 3 (11) n (%)
  Treatment-related TEAE: Retinal detachment: 4 (15) n (%)
  Treatment-related TEAE: Subretinal fluid: 6 (22) n (%)
  Treatment-related TEAE: Vitreous floaters: 3 (11) n (%)
[3]
  AESI: Blurred vision: 0 n (%)
  AESI: Eye disorders: 0 n (%)
  AESI: Macular edema: 0 n (%)
  AESI: Retinal edema: 0 n (%)
  AESI: Subretinal fluid: 0 n (%)
  AESI: Vitreous floaters: 0 n (%)
  Patients with ≥1 AESI: 0 n (%)
  Patients with ≥1 treatment-related TEAE: 1 (100) n (%)
